Source: PubChem
An excerpt weighted towards active compounds, which were near 5.1% of everything screened.
APP 5'UTR act – activators of APP 5'UTR luciferase reporter, primary screen, SH-SY5Y cells | SH-SY5Y APP 5'UTR luciferase reporter, luminescence; zero percent = DMSO vehicle wells | activation, % at 2 µM | 190,000 tested, 1% active | AID 1276, 2008;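 active = activation above a set limit, based on mean plus 3 SD of controls, cut at about 140% in these data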
STAT1 activator – STAT1 signaling activators, primary screen, cell-based, HTS, luciferase reporter; NIH 3T3 STAT1-luciferase reporter, IFN-gamma, luminescence; 100% = IFN-gamma alone, no compound; activation (% of control), % at 5.5 µM; 200,000 tested, 2.6% active; AID 932, 2007;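 active = activation above the screen-wide mean activation plus 3 SD, cut at about 130% in these data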;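 note: raw ratio to IFN-gamma control signal so 100% means no change and 0% no light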
STAT3 act – IL-6 driven STAT3 reporter potentiators, primary screen, U3A cells, luciferase, luminescence, MLSCN library; IL-6 STAT3-luciferase reporter; 100% = signal with IL-6 EC80 alone; 190,000 tested, 0.91% active; activation (% of control), % at 5.6 µM; AID 871, 2007;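 active = activation above the screen-wide mean of compound activation plus 3 SD, cut at about 130% in these data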;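 note: 0% = background luminescence of wells with medium and substrate only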
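Test system: human U3A cells carrying STAT3-luciferase construct; control set: IL-6-only wells as 100% reference; timing: compound pre-incubation 1 h before IL-6, then 6 h stimulation at 37 °C; also added: IL-6 stimulus at 33 ng/mL final; evaluation: % activation versus median of IL-6-stimulated wells; detection: reporter luminescence signal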
NF-kB neuron act – activators of NF-kB expression in neurons, primary screen, cell-based, HTS. 190,000 tested, 1.6% active. AID 1239, 2008. human neuronal cells, NF-kB reporter expression; stronger effect = higher value. fold change at 12.5 µM; in the data active = fold change above about 3.3
STAT1 inh – STAT1 signaling inhibitors, primary screen, cell-based, HTS, luciferase reporter | NIH 3T3 STAT1-luciferase reporter, IFN-gamma, luminescence | inhibition, % at 5.5 µM | 200,000 tested, 0.35% active | AID 920, 2007;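 active = inhibition above a set limit, the mean inhibition across all tested compounds plus 3 SD, cut at about 34% in these data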;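 note: 0% = IFN-gamma with DMSO and 100% = IFN-gamma with 300 µM nifuroxazide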
STAT3 inh-1 – IL-6 driven STAT3 reporter inhibitors, primary screen, U3A cells, luciferase, luminescence, MLSCN library; IL-6 STAT3-luciferase reporter; host cell line lacks STAT1; 190,000 tested, 0.89% active; inhibition, % at 5.5 µM; AID 862, 2007;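 active = inhibition above the mean inhibition across all screened compounds plus 3 SD, cut at about 44% in these data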;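 note: 0% = DMSO only wells and 100% = 100 µM nifuroxazide control wells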
STAT3 inh-2 – STAT3 reporter inhibitors, retest of hits, confirmation, U3A cells, luciferase, luminescence; shares compounds with STAT3 inh-1; IL-6 STAT3 luciferase reporter; cell line lacks STAT1; inhibition, % at 5.7 µM; 1,200 tested, 45% active;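 active = inhibition above the hit cutoff computed for the primary STAT3 screen, cut at about 44% in these data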;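 note: 0% = IL-6 plus DMSO and 100% = IL-6 plus nifuroxazide control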
NFkB inh STAT3ct – NF-kB reporter inhibitors in human cells, confirmation, counter-screen for STAT3 inhibitor project, cell-based, HEK293T, luciferase, TNF-alpha stimulus | shares compounds with STAT3 inh-1 | TNF-alpha induced | inhibition, % at 5.7 µM | 1,200 tested, 36% active | AID 1308, 2008;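 active = inhibition above the mean of solvent-only control wells plus 3 SD, cutoff set per campaign, cut at about 13% in these data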;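 note: 0% = TNF-alpha with DMSO and 100% = TNF-alpha with MG high control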
STAT1 inh STAT3c – STAT1 reporter inhibitors, IFN-gamma induced, confirmation, counter-screen for STAT3 inhibitor project, cell-based, NIH 3T3, luciferase luminescence. shares compounds with STAT3 inh-1. NIH 3T3 STAT1-luciferase reporter. inhibition, % at 5.7 µM. 1,200 tested, 27% active;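 active = inhibition above the mean plus 3 SD of solvent-only control wells, limit set per screening run, cut at about 16% in these data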;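 note: 0% = DMSO with IFN-gamma and 100% = nifuroxazide control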
Active calls of the source: *; nt = not tested or not shown.

SMILES	APP 5'UTR act	STAT1 activator	STAT3 act	NF-kB neuron act	STAT1 inh	STAT3 inh-1	STAT3 inh-2	NFkB inh STAT3ct	STAT1 inh STAT3c
O=C1CSC2=NCN(c3ccc4c(c3)OCO4)CN12	68.9	107.8	114.4	1.73	-8.5	-14.0	nt	nt	nt
Cc1cc(Nc2cccc([N+](=O)[O-])c2)n2c(nc3ccccc32)c1C#N	-8.8	100.6	31.7	1.04	8.0	79.7*	73.4*	45.7*	55.1*
CCOC(=O)N1CCC(NC(=O)C2CCN(c3nc(-c4ccc(OC)cc4)no3)CC2)CC1	-7.4	92.9	63.2	0.96	8.0	49.9*	38.0	11.7	11.9
Clc1ccccc1-c1nnc(-c2ccc3c(c2)OCO3)o1	124.6	111.4	65.7	7.4*	-13.6	44.4*	11.3	-25.8	-105.7
Cc1cc2nnc(SCC(=O)N3CCOCC3)n2c2ccccc12	3.4	103.3	100.0	1.16	-4.3	2.4	nt	nt	nt
COc1ccc(Nc2oc(COc3ccc(Cl)cc3)nc2C#N)cc1	3.6	97.8	64.0	0.84	2.4	47.2*	30.6	0.2	8.2
O=C(Nc1cccc(NC(=O)c2ccc3c(c2)OCO3)c1)c1ccccc1	-1.2	102.2	97.2	1.26	-2.6	10.7	nt	nt	nt
Cc1ccc(O)c(-c2cc(-c3cccc(Br)c3)n[nH]2)c1	32.7	106.6	100.4	2.1	-7.5	5.2	nt	nt	nt
O=C(CC(Nc1ccccc1Cl)C(=O)O)c1ccccc1 (stereo not drawn)	172.3*	127.3	48.9	0.61	-31.1	62.3*	16.3	-41.4	-130.9
Cc1ccc(C(=O)Nc2ccc(S(=O)(=O)N3CCN(C)CC3)cc2)cc1	9.6	110.8	100.1	1.17	-5.8	1.3	nt	nt	nt
Cc1cc(N2CCOCC2)n2ncc(-c3ccccc3)c2n1	142.5*	70.9	47.0	0.81	31.6	65.7*	22.7	4.8	-78.7
Cc1ccc(-n2ncc3c(SCc4cccnc4)ncnc32)c(C)c1	14.3	79.8	39.5	1.35	21.4	75.0*	67.9*	4.5	6.4
C#CCn1c(=NC(=O)c2cccs2)sc2cccc(OC)c21	15.6	121.7	122.2	1.36	-24.0	-22.2	nt	nt	nt
Cc1cccc(-c2nc(C#N)c(N3CCCCCC3)o2)c1	24.6	114.2	101.4	2.25	-15.5	2.6	nt	nt	nt
COc1ccc(NS(=O)(=O)c2ccc3oc(SCc4ccc(F)cc4)nc3c2)cc1	5.9	94.8	88.0	0.79	5.8	16.5	nt	nt	nt
Cc1ccc(Oc2ccc(C(=O)NCc3ccncc3)cc2)cc1	-6.3	80.3	58.4	0.82	21.1	52.1*	44.0*	11.1	7.5
c1ccc(-c2noc(-c3ccc4c(c3)OCO4)n2)cc1	167.3*	99.1	45.6	3.88*	-0.5	66.3*	27.4	5.9	-63.1
Cc1ccc(NC(=O)Cn2nc(C)c3ccccc3c2=O)cc1F	-6.2	108.3	105.5	0.97	-7.4	-2.3	nt	nt	nt
Cc1ccc(NC(=O)Cc2nn(C)c(=O)c3ccccc23)cc1F	-8.1	79.5	29.7	0.87	30.1	84.8*	76.7*	25.3*	22.6*
Cn1ccnc1C1CCCCN1Cc1nc(-c2ccc(Cl)cc2)no1 (stereo not drawn)	7.6	98.8	102.0	1.15	-0.6	0.1	nt	nt	nt
O=C(Nc1nc(-c2ccc3ccccc3c2)cs1)C1CCN(S(=O)(=O)c2cccs2)CC1	9.8	83.4	92.9	0.82	17.4	9.7	nt	nt	nt
O=C(CCCN1C(=O)S/C(=C\c2ccccc2)C1=O)NNC(=O)c1ccccc1O	-63.1	76.5	47.8	0.95	24.0	63.7*	56.5*	35.3*	3.7
Cn1c(CN2CCCCC2)nc2cc(NC(=O)c3cccc(Br)c3)ccc21	22.6	100.4	49.1	1.07	-0.5	63.1*	50.8*	11.6	-8.5
CC(C)(CNS(=O)(=O)c1ccc(Cl)cc1)N1CCCCC1	3.8	94.7	100.7	1.1	6.2	5.6	nt	nt	nt
OCC1(CCCc2ccccc2)CCN(Cc2ccc(F)cc2)CC1	-8.9	100.5	106.1	1.17	-2.5	-4.8	nt	nt	nt
SMILES	APP 5'UTR act	STAT1 activator	STAT3 act	NF-kB neuron act	STAT1 inh	STAT3 inh-1	STAT3 inh-2	NFkB inh STAT3ct	STAT1 inh STAT3c
CN(C)/C=C1/Oc2c(ccc3ccccc23)C1=O	0.6	108.9	83.9	1.58	-10.2	21.5	nt	nt	nt
COc1ccc(-n2nc([N+](=O)[O-])c(=NCCc3ccc(Cl)cc3)n2O)cc1	11.2	102.3	98.3	1.28	-2.6	8.8	nt	nt	nt
Nc1nnc(SCC(=O)NC2CCCCC2)s1	-11.0	103.2	102.8	1.24	-3.5	-2.4	nt	nt	nt
CC(=O)CSc1nc2cc3c(cc2cc1C#N)OCCO3	101.2	86.0	35.7	5.72*	13.4	77.7*	28.2	0.6	-94.5
Cc1cccc(NCC(=O)c2c(N)n(C)c(=O)n(C)c2=O)c1C	-7.7	103.1	91.0	nt	-5.3	15.2	nt	nt	nt
Cn1ncc(Br)c1C(=O)Nc1ccc(Br)cn1	3.7	102.6	92.6	1.34	-0.4	6.9	nt	nt	nt
CCC(C)(C)c1ccc(OCCCC[n+]2cccc(C)c2)c(C(C)(C)CC)c1	-2.6	72.7	45.0	0.49	29.2	66.7*	50.4*	2.3	15.8
COc1cnn(-c2ccc(C)cc2)c(=O)c1Br	13.5	120.6	99.5	1.76	-24.5	10.9	nt	nt	nt
Clc1ccc(N/N=C/c2cccnc2)cc1	41.2	111.4	95.9	1.83	-12.6	9.7	nt	nt	nt
CCOc1cccc(C(=O)Nc2nnc(-c3ccco3)s2)c1	119.8	124.6	60.9	3.3*	-26.8	47.2*	7.1	-15.1	-61.4
CN(C)c1ccc(C(=S)Nc2ccccc2)cc1	132.2	138.8*	52.9	2.94	-43.9	57.2*	23.2	-36.8	-108.6
CC1=CN2C(=N)/C(=C/c3ccc([N+](=O)[O-])o3)C(=O)N=C2S1	-48.0	101.1	109.4	1.82	-1.2	-11.4	nt	nt	nt
C=CCn1c(SC)nc2sc3c(c2c1=O)CCc1ccccc1-3	12.8	108.2	115.4	1.87	-9.3	-21.5	nt	nt	nt
O=C(Nc1nc(-c2ccc(S(=O)(=O)N3CCOCC3)cc2)cs1)c1ccccc1	5.2	76.8	59.2	0.44	25.4	49.8*	44.1*	18.0*	23.9*
